We go through five compounds from ChEMBL document CHEMBL1212857, “Syntheses and pharmacological characterization of novel thiazole derivatives as potential mGluR5 PET ligands” (Bioorg Med Chem, 2010).

The target of data set [1] is Metabotropic glutamate receptor 5 (Rattus norvegicus, UniProt P31424). In words: Displacement of [3H]M-MPEP from mGluR5 in Sprague-Dawley rat brain membranes (cerebellum removed) after 45 mins by liquid scintillation counting.
A further data set has as its system Cortex. In words: Drug uptake in Sprague-Dawley rat cortex at 0.5 to 5 nM after 45 mins by autoradiography. The data set is classed as ADME, tissue-based. The settings on record: 0.75 h, 0.005 µM. A digest of the protocol: (§1)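 Frozen rat brain slices thawed 30 min at rt, preincubated 10 min at 4 °C in HEPES–BSA buffer pH 7.4, then covered with 0.5 or 5 nM [18F] tracer for 45 min at rt in a humid chamber. Blocking was by co-incubation with excess unlabeled ABP688. Washes were 3×3 min in HEPES buffer and 2×5 s in water at 4 °C, followed by 40 min drying and 7 min phosphor-plate exposure.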

A short description of data set [2]: Lipophilicity, log D of the compound at pH 7.4 by shake flask method. In kind it is physicochemical. Conditions: buffer. A digest of the protocol:
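Shake-flask log D (n = 5): [18F] tracer (80 kBq) added to 0.5 mL 1-octanol and 0.5 mL phosphate buffer pH 7.4, each pre-saturated with the other. Mixed 15 min, centrifuged at 5000g for 5 min, and radioactivity in each phase gamma-counted.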

The subject of data set [3] is Plasma. Nature of the data set: Metabolic stability in rat plasma after 120 mins by UPLC analysis. In kind it is ADME, cell-free. Conditions: 2 h; call rule not given here. In outline: (§2)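 [18F] tracer in ethanol added to human or rat plasma and incubated at 37 °C for 120 min. Aliquots taken at 0, 30, 60, 90 and 120 min into ice-cold acetonitrile, centrifuged (5000g, 4 °C, 10 min), and supernatant analysed by radio-UPLC.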

A further data set deals with Brain. Nature of the data set: Drug uptake in Sprague-Dawley rat brain slices at 0.5 to 5 nM after 45 mins by autoradiography in presence of 500 nM of ABP688. In kind it is ADME, tissue-based. The settings on record: 0.75 h, 0.005 µM. A digest of the protocol:
as §1

Data set [4] is described as follows: Metabolic stability in rat liver microsomes assessed as compound remaining after 60 mins by UPLC analysis. The data set is classed as ADME, Microsome. The settings on record: read-out: Stability. A digest of the protocol:
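Pooled rat liver microsomes (0.52 mg/mL protein). Tracer (20–50 nM) preincubated 5 min with 10 mM NADPH in 0.1 M phosphate pH 7.4 at 37 °C before microsomes were added; testosterone served as positive control and boiled microsomes as negative control. Reactions quenched with ice-cold acetonitrile at 0, 15, 30 and 60 min, centrifuged, and supernatant run by UPLC.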

Data set [5] has as its system Plasma. Nature of the data set: Metabolic stability in human plasma after 120 mins by UPLC analysis. The data set is classed as ADME, cell-free. The settings on record: 2 h. A digest of the protocol:
as §2

The test system of the next data set is Hippocampus. Nature of the data set: Drug uptake in Sprague-Dawley rat hippocampus at 0.5 to 5 nM after 45 mins by autoradiography. The data set is classed as ADME, tissue-based. Conditions: 0.75 h, 0.005 µM. A digest of the protocol: as §1
The test system of a further data set is Striatum. In words: Drug uptake in Sprague-Dawley rat striatum at 0.5 to 5 nM after 45 mins by autoradiography. Conditions: 0.75 h, 0.005 µM. In kind it is ADME, tissue-based. A digest of the protocol:
as §1

Metabotropic glutamate receptor 5, sequence (P31424 whole entry): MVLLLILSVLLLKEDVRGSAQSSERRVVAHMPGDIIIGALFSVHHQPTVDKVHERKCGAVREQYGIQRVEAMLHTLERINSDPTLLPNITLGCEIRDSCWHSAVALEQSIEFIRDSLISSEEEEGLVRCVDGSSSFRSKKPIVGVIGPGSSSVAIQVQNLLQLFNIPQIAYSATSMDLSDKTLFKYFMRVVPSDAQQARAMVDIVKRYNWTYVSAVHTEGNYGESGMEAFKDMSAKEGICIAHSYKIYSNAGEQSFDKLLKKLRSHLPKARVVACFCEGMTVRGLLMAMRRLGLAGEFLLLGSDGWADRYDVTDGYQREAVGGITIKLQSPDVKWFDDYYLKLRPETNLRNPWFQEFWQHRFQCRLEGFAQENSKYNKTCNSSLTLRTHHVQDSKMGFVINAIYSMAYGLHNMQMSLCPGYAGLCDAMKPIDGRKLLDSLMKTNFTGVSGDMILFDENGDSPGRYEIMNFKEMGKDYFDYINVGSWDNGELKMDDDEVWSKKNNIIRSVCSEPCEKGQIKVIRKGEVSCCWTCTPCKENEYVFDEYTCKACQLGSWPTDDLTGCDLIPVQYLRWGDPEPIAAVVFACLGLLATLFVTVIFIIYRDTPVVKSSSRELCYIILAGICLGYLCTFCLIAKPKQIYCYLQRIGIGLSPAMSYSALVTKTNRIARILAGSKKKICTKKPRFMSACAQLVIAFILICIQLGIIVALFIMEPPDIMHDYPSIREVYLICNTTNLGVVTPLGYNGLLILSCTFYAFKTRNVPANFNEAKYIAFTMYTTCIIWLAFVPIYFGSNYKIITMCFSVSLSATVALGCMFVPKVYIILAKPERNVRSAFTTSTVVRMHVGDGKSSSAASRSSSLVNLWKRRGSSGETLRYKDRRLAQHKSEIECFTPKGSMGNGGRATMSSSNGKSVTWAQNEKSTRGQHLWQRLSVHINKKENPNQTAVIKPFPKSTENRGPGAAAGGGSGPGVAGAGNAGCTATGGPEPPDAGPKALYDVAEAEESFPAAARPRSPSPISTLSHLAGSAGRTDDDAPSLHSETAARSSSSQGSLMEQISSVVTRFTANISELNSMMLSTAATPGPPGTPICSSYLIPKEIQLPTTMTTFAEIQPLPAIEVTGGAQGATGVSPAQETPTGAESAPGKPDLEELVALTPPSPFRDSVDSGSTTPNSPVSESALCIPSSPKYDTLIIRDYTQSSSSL

As to `Cc1nc(C#CC2=C/C(=N/OCCOCCF)CCC2)cs1`, the Ki in data set [1] is 21.9 nM.
Regarding `FCCOCCO/N=C1/C=C(C#Cc2cscn2)CCC1`, in [1], the Ki stood at 36 nM.
On to `CO/N=C1/C=C(C#Cc2csc(C[18F])n2)CCC1`, for which the Drug uptake entry in the data set with Cortex is on record as “Active”; in the data set with Brain it was “Not Active”; in the data set on Hippocampus, “Active”; with Striatum it was “Active”. The logD in data set [2] amounted to 1.6. In addition, the Stability result in the data set with Plasma [3] and in the data set on Plasma [5] was “Stable” throughout. Besides, the remaining at 1 h in data set [4] worked out at 93%.
The compound `CO/N=C1/C=C(C#Cc2csc(CF)n2)CCC1` had a Ki in [1] of 5.5 nM.
In the case of `CO/N=C1/C=C(C#Cc2nccs2)CCC1`, the affinity in data set [1] corresponds to a Ki of 20.3 nM.
